The nature of series [1]: Aqueous solubility of the compound at pH 6.8. The note with it: buffer. The series is classed as physicochemical. The method, boiled down: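 Thermodynamic (equilibrium) solubility. 10 mM DMSO stock dried down, then pH 6.8 phosphate buffer added to a target of 1 mM. Shaken at 1350 rpm at ambient temperature for 16–24 h. Supernatant centrifuged twice, diluted 200-fold and quantified by RapidFire-MS/MS against a 4-point calibration curve.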

A short description of series [2]: Clearance in human liver microsomes measured up to 30 mins in presence of NADPH by HPLC-MS/MS analysis. The series is classed as ADME, Microsome. To be noted: read-out: CLH. The method, boiled down:
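Human liver microsomes at 1.25 mg/mL protein in phosphate buffer pH 7.4. Test article at 10 μM, shaken at 37 °C. Reaction started with 2 mM NADPH/4 mM MgCl₂. Aliquots taken at 0, 5, 15 and 30 min and quenched with acetonitrile containing glibenclamide. Parent remaining measured by LC-MS/MS. Elimination rate constant converted to in vitro clearance.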

The nature of series [3]: Clearance in Sprague-Dawley rat liver microsomes measured up to 30 mins in presence of NADPH by HPLC-MS/MS analysis. The series is classed as ADME, Microsome. The note with it: read-out: CLH.
Series [4] is described as follows: Volume of distribution at steady state in Sprague-Dawley rat at 5 mg/kg, po or 0.5 mg/kg, iv measured up to 24 hrs by HPLC-MS/MS analysis. The series is classed as ADME, organism-based. To be noted: in vivo, read-out: Vdss. The method, boiled down: (§1)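 Rat dosing in PEG300:20% Solutol/PBS (10:25:65). IV into a jugular cannula at 0.5 mg/kg (1 mg/kg for some analogues), 1 mL/kg. PO by gavage at 5 mg/kg from a 0.5 mg/mL solution. Blood drawn via jugular cannula at 5 min (IV only), 15 min, 0.5, 1, 2, 4, 7 and 24 h. Plasma analysed by HPLC-MS/MS. Parameters from noncompartmental analysis.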

Series [5] can be described thus: Clearance in Sprague-Dawley rat at 5 mg/kg, po or 0.5 mg/kg, iv measured up to 24 hrs by HPLC-MS/MS analysis. The series is classed as ADME, organism-based. The note with it: in vivo. The method, boiled down: as §1
The nature of series [6]: Half life in Sprague-Dawley rat at 5 mg/kg, po or 0.5 mg/kg, iv measured up to 24 hrs by HPLC-MS/MS analysis. The series is classed as ADME, organism-based. To be noted: in vivo. An outline of the steps:
as §1

Series [7] in a line: Apparent permeability across apical to basolateral membrane in MDCKII-LE cells measured after 120 mins by RapidFire-MS analysis. To be noted: dog, MDCK. The series is classed as ADME, cell-based, Canis lupus familiaris. The method, boiled down:
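MDCK-LE (low efflux) cells seeded at about 265,000 cells/cm² on Transwells and cultured 4 days. Apical-to-basal transport run in triplicate at 10 μM in HBSS/10 mM HEPES pH 7.4 with 0.02% BSA, 120 min at 37 °C without shaking. Bestatin used as integrity marker. Donor and acceptor quantified by MS against glyburide internal standard. Papp and % recovery calculated.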

A short description of series [8]: 1-Octanol/phosphate buffered-saline distribution coefficient, logD of compound at pH 7.4 measured after 4 hrs by LC-MS analysis. The series is classed as physicochemical. An outline of the steps: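 PBS pH 7.4 and 1-octanol, each pre-saturated with the other. 10 mM DMSO stock, dispensed with an internal reference compound in triplicate and dried. Residue shaken in octanol plus buffer for at least 4 h, then centrifuged to separate phases. Both phases quantified by LC-MS/MS. Log D taken from the phase peak-area ratio, normalised to internal standard.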

Series [9] is described as follows: Oral bioavailability in Sprague-Dawley rat at 5 mg/kg measured up to 24 hrs by HPLC-MS/MS analysis. The series is classed as ADME, organism-based. The note with it: in vivo. The method, boiled down:
as §1

Series [10] is described as follows: Cmax in Sprague-Dawley rat systemic circulation at 5 mg/kg, po or 0.5 mg/kg, iv measured up to 24 hrs by HPLC-MS/MS analysis. The series is classed as ADME, organism-based. Also noted: dose 5 mg/kg, time <=24. An outline of the steps: as §1
A short description of series [11]: AUC in Sprague-Dawley rat systemic circulation at 5 mg/kg, po or 0.5 mg/kg, iv measured up to 24 hrs by HPLC-MS/MS analysis. The series is classed as ADME, organism-based. The arrangement: dose 5 mg/kg, time <=24. An outline of the steps: as §1

Values after ≈ are worked out from the molar mass of the structure shown. Positions of bridges follow the written chain, without caps; N, C: chain ends. Non-standard residues stand in square brackets, D forms with d. Residues, ends and D or L forms follow the SMILES beside them. NMeNle = CCCC[C@H](NC)C(=O)O; Nle = CCCC[C@H](N)C(=O)O

For `CCCC[C@@H]1NC(=O)[C@H](CCCC)NC(=O)[C@H]2CCCN2C(=O)[C@H](CCCC)NC(=O)[C@H](Cc2ccccc2)NC(=O)CSC[C@H](C(=O)NC)NC(=O)[C@H](CCCC)NC1=O`, the solubility in series [1] is 9 µM (≈ 7.84 µg/mL). For the same molecule, the microsomal CLint in series [2] and in series [3] was no less than 480 µL/min/mg throughout. For the same molecule, the Vd in series [4] worked out at 0.2 L/kg. Moreover, the clearance in [5] is 72 mL/min/kg. The half-life in series [6] was 4.8 min. Moreover, the Papp A→B at 2 h in series [7] came out at 0.2 ×10⁻⁶ cm/s. In addition, in [8], the logD at 4 h is 3.7. In [9], this molecule registered a bioavailability of less than 1%.
As to `CCCC[C@@H]1NC(=O)[C@H](CCCC)NC(=O)[C@H](CCCC)NC(=O)[C@@H](Cc2ccccc2)NC(=O)CSC[C@H](C(=O)NC)NC(=O)[C@H](CCCC)NC1=O`, in [1], the concentration in solution (solubility) came to 5 µM (≈ 3.87 µg/mL). In addition, the microsomal CLint in [2] and in [3] was no less than 350 µL/min/mg throughout. Also, the Papp A→B at 2 h in series [7] worked out at 0.4 ×10⁻⁶ cm/s. The logD at 4 h in [8] is 3.6.
In series [1], `CCCC[C@@H]1NC(=O)[C@H](CCCC)N(C)C(=O)[C@H](CCCC)NC(=O)[C@H](CCCC)N(C)C(=O)[C@@H](Cc2ccccc2)NC(=O)CSC[C@H](C(=O)NC)NC1=O` yielded a solubility of 18 µM (≈ 14.4 µg/mL). The microsomal CLint in [2] and in series [3] was no less than 350 µL/min/mg throughout. For the same molecule, in series [7], the Papp A→B at 2 h was 1.5 ×10⁻⁶ cm/s. In [8], this molecule displayed a logD at 4 h of 4.2.
For the molecule `CCCC[C@@H]1NC(=O)[C@H](CCCC)N(C)C(=O)[C@H](CCCC)NC(=O)[C@H](Cc2ccccc2)N(C)C(=O)[C@H]([C@@H](C)O)NC(=O)[C@H](CCCC)N(C)C(=O)[C@@H](Cc2ccccc2)NC(=O)CSC[C@@H](C(=O)NC)NC1=O`, the solubility in series [1] was less than 4 µM. For the same molecule, the microsomal CLint in series [2] and in series [3] was no less than 120 µL/min/mg in each case. Besides, the clearance in series [5] worked out at 28.4 mL/min/kg. For the same molecule, the Cmax in [10] came out at 161 nM. In addition, the Papp A→B at 2 h in [7] was less than 0.35 ×10⁻⁶ cm/s. In [11], this molecule displayed an AUC at 24 h of 0.372 µM·h. In [8], this molecule showed a logD at 4 h of 5.2. Also, in [9], the bioavailability was 13%.
Consider `CCCC[C@@H]1NC(=O)[C@H](CCCC)N(C)C(=O)[C@H](CCCC)NC(=O)[C@H](CCCC)N(C)C(=O)[C@H](CCCC)NC(=O)[C@H](CCCC)N(C)C(=O)[C@@H](Cc2ccccc2)NC(=O)CSC[C@@H](C(=O)NC)NC1=O`, for which the solubility in series [1] is less than 4 µM. For the same molecule, the microsomal CLint in [2] and in series [3] was no less than 120 µL/min/mg in each case. The molecule also had a clearance in series [5] of 33 mL/min/kg. The molecule also registered a Cmax in [10] of 411 nM. For the same molecule, the Papp A→B at 2 h in [7] is less than 0.35 ×10⁻⁶ cm/s. Moreover, in series [11], the AUC at 24 h was determined as 1.27 µM·h. The molecule also displayed a logD at 4 h in series [8] of 6. Moreover, the bioavailability in [9] came to 54%.
Consider `CCCC[C@@H]1NC(=O)[C@H](Cc2ccccc2)NC(=O)CSC[C@H](C(=O)NC)NC(=O)[C@H](CCCC)NC(=O)[C@H](CCCC)NC(=O)[C@H](CCCC)NC1=O`, for which the solubility in series [1] was less than 4 µM. The microsomal CLint in series [2] and in [3] was no less than 350 µL/min/mg throughout. Moreover, the clearance in series [5] came to 702 mL/min/kg. The half-life in series [6] was 18 min. In addition, the Papp A→B at 2 h in series [7] was 0.6 ×10⁻⁶ cm/s. Moreover, the logD at 4 h in series [8] amounted to 3.6. In [9], the bioavailability is less than 1%.
On to `CCCC[C@@H]1NC(=O)[C@H](Cc2ccccc2)NC(=O)CSC[C@@H](C(=O)NC)NC(=O)[C@H](CCCC)N(C)C(=O)[C@H](CCCC)N(C)C(=O)[C@H](CCCC)N(C)C(=O)[C@H](CCCC)NC(=O)[C@H](CCCC)N(C)C1=O` ({CH2CO}-F[Nle][NMeNle][Nle][NMeNle][NMeNle][NMeNle]C-NHMe; thioether N-8), for which the solubility in series [1] is less than 4 µM. Further, the microsomal CLint in series [2] and in series [3] was no less than 120 µL/min/mg in each case. For the same molecule, in [5], the clearance came out at 12 mL/min/kg. This molecule also yielded a Cmax in series [10] of 436 nM. Also, the Papp A→B at 2 h in [7] was less than 0.35 ×10⁻⁶ cm/s. This molecule also yielded an AUC at 24 h in series [11] of 1.08 µM·h. This molecule also gave a logD at 4 h in series [8] of 6.1. The molecule also registered a bioavailability in series [9] of 17%.

Source of the values: ChEMBL document CHEMBL4808165, “Design of Thioether Cyclic Peptide Scaffolds with Passive Permeability and Oral Exposure” (J Med Chem, 2021).
